Bioassay records from PubChem.
This is a sample that favours compounds with a hit; in the whole collection about 4.3% have one here.
TAAR1 antag: human TAAR1 antagonism. Q96RJ0. CHO RD-HGA16 TAAR1, Fluo-8 calcium fluorescence, antagonist. inhibition, % at 3 µM. actives 1.5% (n = 360,000). AID 624466;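 active = inhibition above a per-plate cutoff, the mean inhibition of test compounds on that plate plus 3 SD, cut at about 49% in these data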;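 also: 0% = DMSO plus EC80 beta-PEA response and 100% = DMSO alone without agonist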
Target sequence (Q96RJ0 whole entry, looked up): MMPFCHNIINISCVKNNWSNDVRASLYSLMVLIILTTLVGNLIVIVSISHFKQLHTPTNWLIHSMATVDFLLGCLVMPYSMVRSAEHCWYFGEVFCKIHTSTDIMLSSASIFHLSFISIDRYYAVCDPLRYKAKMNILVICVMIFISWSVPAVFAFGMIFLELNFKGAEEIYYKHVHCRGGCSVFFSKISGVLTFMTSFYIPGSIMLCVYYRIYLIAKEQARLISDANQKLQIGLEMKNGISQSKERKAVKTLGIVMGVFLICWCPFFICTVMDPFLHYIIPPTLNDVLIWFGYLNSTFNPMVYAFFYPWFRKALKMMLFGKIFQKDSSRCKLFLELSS
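Material: RD-HGA16 CHO cells with stable hTAAR1 and Gα16; Dosing: single nominal final test compound concentration of 3 µM; Schedule: seeding 17-24 h prior, 75-min 37 °C, 30-min RT dye loading; Detection: kinetic Fluo-8 calcium fluorescence measurement; Measure: % inhibition from peak post-agonist over basal fluorescence ratio; Benchmarks: vehicle and agonist controls.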
MC4R antagonist: blocks human MC4R cAMP signaling | MC4R-expressing cells, MTII-stimulated cAMP, LANCE TR-FRET | inhibition, % at 6.5 µM | actives 0.48% (n = 360,000) | AID 540295;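 active = inhibition above its plate's cutoff, the mean of tested wells on that plate plus 3 SD, cut at about 29% in these data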;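 also: 0% = Melanotan II alone and 100% = Melanotan II plus saturating MCL0020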
Target sequence (P32245 whole entry, looked up): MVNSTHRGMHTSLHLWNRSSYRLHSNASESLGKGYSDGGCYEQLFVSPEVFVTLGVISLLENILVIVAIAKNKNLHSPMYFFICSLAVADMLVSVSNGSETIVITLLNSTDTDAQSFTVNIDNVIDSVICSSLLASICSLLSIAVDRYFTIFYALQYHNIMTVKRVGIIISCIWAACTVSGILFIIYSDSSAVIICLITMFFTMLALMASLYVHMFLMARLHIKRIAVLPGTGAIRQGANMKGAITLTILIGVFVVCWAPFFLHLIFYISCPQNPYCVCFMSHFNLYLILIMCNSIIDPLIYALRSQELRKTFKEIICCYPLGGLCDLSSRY
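Material – human MC4R-expressing U2OS cells · Repeats – no replicates · Detection – TR-FRET with Eu-cAMP and labeled anti-cAMP, 671 nm · Times – compound 30 min, challenge 1 h, detection 1 h · Compound – single nominal compound dose of 6.5 µM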
TAAR1 agonist: agonists of human TAAR1; Q96RJ0; CHO RD-HGA16 TAAR1, Fluo-8 calcium fluorescence; vehicle wells 0%, saturating PEA agonist 100%; activation, % at 3 µM; actives 0.99% (n = 360,000); AID 624467;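 active = activation above the mean activation of all test compounds in the run plus 3 SD, cut at about 38% in these data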
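test system = CHO RD-HGA16 cells carrying human TAAR1 plus Gα16 | schedule = 17-24 h seeding, 75 min 37 °C dye, 30 min RT | compound dosing = 3 µM single concentration | control set = DMSO and PEA EC100 | replicates = n 1 | signal = Fluo-8 fluorescence, 5 s baseline then 140 s kinetic read | measure = percent activation vs PEA EC100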
Beta2AR agonist: human beta-2 adrenergic receptor agonism by FAP; response, % (test concentration not listed); P07550; actives 0.43% (n = 340,000); AID 504454; Am2.2-beta2AR cells, FAP receptor internalization, flow cytometry;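 active = response above a set limit, near 3 SD of response in nonfluorescent compounds, cut at about 42% in these data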
MC4R barr agon: human MC4R agonism via beta-arrestin. activation, % at 8.9 µM. actives 0.98% (n = 360,000). P32245. U2OS MC4R beta-arrestin complementation, luminescence; percent of melanotan II response, DMSO zero;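 active = activation above a per-plate cutoff, the mean activation of sample wells on that plate plus 3 SD, cut at about 8% in these data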
m5-HT2A agonist: agonists of mouse serotonin 5-HT2A receptor (HTR2A) | P35363 | CHO-K1 mHTR2A beta-arrestin complementation, luminescence; percent of 30 µM serotonin response | activation, % at 7.6 µM | actives 0.66% (n = 360,000);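 active = activation above a run cutoff, the mean activation of all tested compounds plus 3 SD, cut at about 14% in these data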;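 also: 0% = plate median of compound wells and 100% = 30 µM serotonin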
Active calls of the source: *; nt = no result shown.

SMILES	TAAR1 antag	MC4R antagonist	TAAR1 agonist	Beta2AR agonist	MC4R barr agon	m5-HT2A agonist
Cc1nn(C)c(C)c1S(=O)(=O)N(CC(=O)NC1CCCCCC1)c1ccc(C(C)C)cc1	1	-1	0	11	1	3
CC(=O)Oc1c(I)cc(I)cc1C(=O)Nc1ccc(Cl)cc1	7	7	3	26	-1	1
Cc1nc(NCCC(C)C)c2nnn(Cc3ccccc3)c2n1	15	18	16	-2	2	3
CC(C)OC(=O)c1ccc(NC(=S)NC(=O)c2cncc(Br)c2)cc1	-6	-4	-1	15	-3	-2
Cc1ccc(S(=O)(=O)N2CCC(=O)N(CCOCc3cccc(F)c3)CC2)cc1	8	1	2	-1	8.4*	-5
O=C(NCCCc1ccc(F)cc1)C1CCC(=O)N(CCCN2CCCC2=O)C1 (configuration not stated)	4	17	1	-5	-1	1
CC(=O)Nc1ccc(S(=O)(=O)NN=c2sc3ccccc3n2C)cc1N	-11	0	3	nt	0	-2
COC(=O)c1sc(NC(=O)CSc2nnnn2-c2cccc(OC)c2)nc1C	10	3	1	1	8.7*	0
O=C(NN=Cc1ccccc1O)C(=O)Nc1ccc(F)cc1	-2	nt	1	nt	nt	nt
COc1cccc(C(c2nnnn2Cc2ccccc2)N2CCN(C3CCCC3)CC2)c1OC (configuration not stated)	53*	10	24	3	-2	-5
Cc1ccc(OCCNC(=O)CCc2ccccc2)cc1C	-16	8	-2	5	4	3
O=C(CSc1nnc2ccc(-c3ccc(F)cc3)nn12)N1CCCC1	-12	33*	-1	2	3	2
N#Cc1cc(F)cc(OCCCN2CCC(C(O)(c3ccccc3)c3ccccc3)CC2)c1	33	nt	24	nt	nt	nt
COC(=O)c1ccc(COc2cccc(C)c2C)cc1	-12	0	6	9	3	3
CCCCn1c(N)c(N(CC(C)C)C(=O)CCCc2nc3ccccc3s2)c(=O)[nH]c1=O	-3	0	3	4	-3	2
C[C@@H]1CN(C(=O)OC(C)(C)C)CCN1c1ccc(N2CCN(Cc3ccccc3)[C@@H](C)C2)c(C#N)c1	-8	nt	-1	nt	nt	nt
COCCNC(=O)C(c1ccc(C)o1)N(Cc1ccc(OC)cc1)C(=O)Cn1nnc2ccccc21 (configuration not stated)	31	20	41*	-6	0	7
COc1ccc(NC(=O)C2Cc3c(-c4cccc(C(N)=O)c4)ccnc3O2)cn1 (configuration not stated)	-23	-7	2	nt	-1	6
O=C(c1c[nH]c(C(=O)C(Cl)(Cl)Cl)c1)c1c(F)cccc1F	18	2	-1	46*	-1	-2
Cc1ccc(-n2ncc(Br)c(Br)c2=O)cc1	nt	45*	nt	18	1	-2
CCC(C)(C)n1nnnc1CN(Cc1cccs1)Cc1cc2cc(OC)ccc2[nH]c1=O	43	6	31	-10	1	6
S=C(CN1CCCC1=S)NCCc1ccccc1	-25	18	40*	17	-1	5
O=C(/C=C/c1ccccc1)N(c1ccccn1)C1CCCCC1	-5	-3	22	27	-2	2
COc1ccccc1NC(=O)CCc1nnc2ccc(NCc3ccco3)nn12	-2	5	-1	-4	-1	4
CC(NC(=O)Nc1ccc([N+](=O)[O-])cc1)C(c1ccccc1)N1CCOCC1 (configuration not stated)	-3	6	49*	7	0	-5
SMILES	TAAR1 antag	MC4R antagonist	TAAR1 agonist	Beta2AR agonist	MC4R barr agon	m5-HT2A agonist
CCCCn1c(N)c(N(CC(C)C)C(=O)CSc2nnc(C)n2-c2ccc(OC)cc2)c(=O)[nH]c1=O	-10	-1	1	-10	-2	1
COc1ccc(NC(=O)CCCn2cnc3ccccc3c2=O)cc1	-14	13	5	9	2	1
C#CCOCCOCCOCCNc1nc(N2CCN(C(=O)CCCCCCCCCCNC(=O)[C@H](CCCCN)n3cc(C)nn3)CC2)nc(N2CCN(C(=O)CCCCCCCCCCNC(=O)[C@@H]([C@H](C)CC)n3cc(CCCCCN)nn3)CC2)n1	nt	52*	nt	-534	-1	-1
O=C(NNC(=O)C1CCC1)c1ccccc1F	-26	25	2	-8	-3	0
O=[N+]([O-])c1ccc2c(c1)C(N1CCN(CCO)CC1)Cc1ccc(F)cc1S2 (configuration not stated)	16	nt	33	nt	nt	-5
O=C1Nc2ccccc2S/C1=C/Nc1cccc(Cl)c1	28	-4	11	-6	13*	-6
Cc1cc2c3c(c1)C1(SCC(=O)N1c1ccc(F)cc1)C(=O)N3C(C)(C)CC2C (configuration not stated)	9	6	48*	4	0	-2
CCOc1ccc(N(CC(=O)NCc2ccc(F)cc2)C(=O)c2snc(C(N)=O)c2N)cc1	-9	10	9	-2	13*	-7
CC1CCN(Cc2c(C(=O)N/N=C/c3ccc(C(F)(F)F)cc3)nnn2-c2nonc2N)CC1	8	-8	-3	4	24*	5
CCCCNC(=O)C1C2C=CC(C2)C1C(=O)O (configuration not stated)	-5	3	42*	0	1	-1
COCCn1c(N)c(C(=O)NCC2CCCO2)c2nc3ccccc3nc21 (configuration not stated)	49*	11	15	10	-2	1
COc1cccc(-c2noc(-c3ccc(Cl)nc3)n2)c1	-3	-10	19	-1	8.7*	6
CCc1cc(SC#N)cc(C)c1NC(=O)CCl	-3	-22	12	47*	3	5
COc1ccc(CCn2cnn3c(=O)c4ccccc4nc3c2=O)cc1OC	1	nt	3	nt	nt	nt
CC(C)(O)c1[nH]c2cc(F)ccc2c1C(C)(C)O	11	3	1	4	2	9
Cc1ccc2c(c1)[C@H]1[C@H](CO2)[C@H](c2ccccc2)[C@]2(C)C(=O)N(C)CC(=O)N12	-21	-2	19	0	-1	4
CC(=O)N(Cc1ccc(F)cc1)c1cccc(C)c1C	11	13	1	-2	0	-8
